System: U2OS
Experiment: Multiplex assay against U2OS
Format: toxicity, cell-based
Conditions: human
Procedure, shortened: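 Hoechst33342, BioTracker Green Microtubule Cytoskeleton Dye, MitoTracker Red and Annexin V Alexa Fluor 680 were added to live cells at seeding, and imaging on a CQ1 microscope at 37°C and 5% CO2 followed compound addition. Gating by CellPathfinder machine learning separated cells into Hoechst high-intensity objects or normal cells, then normal cells into healthy, pyknosed or fragmented nuclei, then pyknosed cells into mitotic or apoptotic. Per cents of healthy-nucleus cells are reported for the tubulin, mitochondrial-mass and membrane-permeability phenotypes.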

[1] = 12 h, 1 µM, compound concentration 1 uM, replicate 1
[2] = 12 h, 1 µM, compound concentration 1 uM, replicate 2
[3] = 12 h, 10 µM, compound concentration 10 uM, replicate 1
[4] = 12 h, 10 µM, compound concentration 10 uM, replicate 2
[5] = 24 h, 1 µM, compound concentration 1 uM, replicate 1
[6] = 24 h, 1 µM, compound concentration 1 uM, replicate 2
[7] = 24 h, 10 µM, compound concentration 10 uM, replicate 1
[8] = 24 h, 10 µM, compound concentration 10 uM, replicate 2
[9] = 48 h, 1 µM, compound concentration 1 uM, replicate 1
[10] = 48 h, 1 µM, compound concentration 1 uM, replicate 2
[11] = 48 h, 10 µM, compound concentration 10 uM, replicate 1
[12] = 48 h, 10 µM, compound concentration 10 uM, replicate 2

O=C(c1cc2c(cc1F)OC(c1ccc(F)cc1)(c1ccc(Cl)cc1Cl)O2)N1CCOCC1 (stereo unspecified)
Population Apoptotic (%) [1]: 57% | Population Fragmented Nuclei (%) [1]: 19% | Population Healthy Nuclei (%) [1]: 67% | Population Hoechst High Intensity Objects (%) [1]: 10% | Population Membrane Permeable-Phenotype (%) [1]: 7% | Population Mitochondria Different-Phenotype (%) [1]: 17% | Population Mitotic Cells (%) [1]: 42% | Population Normal (%) [1]: 89% | Population Pyknosed Nuclei (%) [1]: 13% | Total Cell Count [1]: 120 | Population Apoptotic (%) [2]: 50% | Population Fragmented Nuclei (%) [2]: 18% | Population Healthy Nuclei (%) [2]: 68% | Population Hoechst High Intensity Objects (%) [2]: 7% | Population Membrane Permeable-Phenotype (%) [2]: 9% | Population Mitochondria Different-Phenotype (%) [2]: 12% | Population Mitotic Cells (%) [2]: 50% | Population Normal (%) [2]: 92% | Population Pyknosed Nuclei (%) [2]: 12% | Population Tubulin-Different-Phenotype (%) [2]: 15% | Total Cell Count [2]: 78 | Population Apoptotic (%) [3]: 50% | Population Healthy Nuclei (%) [3]: 67% | Population Hoechst High Intensity Objects (%) [3]: 8% | Population Membrane Permeable-Phenotype (%) [3]: 46% | Population Mitotic Cells (%) [3]: 50% | Population Normal (%) [3]: 91% | Population Pyknosed Nuclei (%) [3]: 21% | Total Cell Count [3]: 116 | Population Apoptotic (%) [4]: 71% | Population Fragmented Nuclei (%) [4]: 10% | Population Healthy Nuclei (%) [4]: 78% | Population Hoechst High Intensity Objects (%) [4]: 4% | Population Membrane Permeable-Phenotype (%) [4]: 47% | Population Mitochondria Different-Phenotype (%) [4]: 96% | Population Mitotic Cells (%) [4]: 28% | Population Normal (%) [4]: 95% | Population Pyknosed Nuclei (%) [4]: 10% | Population Tubulin-Different-Phenotype (%) [4]: 100% | Total Cell Count [4]: 52 | Population Apoptotic (%) [5]: 44% | Population Fragmented Nuclei (%) [5]: 17% | Population Healthy Nuclei (%) [5]: 68% | Population Hoechst High Intensity Objects (%) [5]: 7% | Population Membrane Permeable-Phenotype (%) [5]: 5% | Population Mitochondria Different-Phenotype (%) [5]: 14% | Population Mitotic Cells (%) [5]: 55% | Population Normal (%) [5]: 92% | Population Pyknosed Nuclei (%) [5]: 14% | Population Tubulin-Different-Phenotype (%) [5]: 12% | Total Cell Count [5]: 130 | Population Apoptotic (%) [6]: 33% | Population Fragmented Nuclei (%) [6]: 5% | Population Healthy Nuclei (%) [6]: 88% | Population Hoechst High Intensity Objects (%) [6]: 10% | Population Membrane Permeable-Phenotype (%) [6]: 10% | Population Mitochondria Different-Phenotype (%) [6]: 15% | Population Mitotic Cells (%) [6]: 66% | Population Normal (%) [6]: 89% | Population Pyknosed Nuclei (%) [6]: 5% | Population Tubulin-Different-Phenotype (%) [6]: 21% | Total Cell Count [6]: 85 | Population Apoptotic (%) [7]: 67% | Population Fragmented Nuclei (%) [7]: 16% | Population Healthy Nuclei (%) [7]: 55% | Population Hoechst High Intensity Objects (%) [7]: 8% | Population Membrane Permeable-Phenotype (%) [7]: 48% | Population Mitochondria Different-Phenotype (%) [7]: 98% | Population Mitotic Cells (%) [7]: 32% | Population Normal (%) [7]: 91% | Population Pyknosed Nuclei (%) [7]: 28% | Population Tubulin-Different-Phenotype (%) [7]: 100% | Total Cell Count [7]: 137 | Population Apoptotic (%) [8]: 66% | Population Fragmented Nuclei (%) [8]: 8% | Population Healthy Nuclei (%) [8]: 62% | Population Hoechst High Intensity Objects (%) [8]: 6% | Population Membrane Permeable-Phenotype (%) [8]: 64% | Population Mitochondria Different-Phenotype (%) [8]: 100% | Population Mitotic Cells (%) [8]: 33% | Population Normal (%) [8]: 93% | Population Pyknosed Nuclei (%) [8]: 29% | Total Cell Count [8]: 58 | Population Apoptotic (%) [9]: 62% | Population Fragmented Nuclei (%) [9]: 14% | Population Healthy Nuclei (%) [9]: 75% | Population Hoechst High Intensity Objects (%) [9]: 7% | Population Membrane Permeable-Phenotype (%) [9]: 4% | Population Mitochondria Different-Phenotype (%) [9]: 11% | Population Mitotic Cells (%) [9]: 37% | Population Normal (%) [9]: 92% | Population Pyknosed Nuclei (%) [9]: 9% | Population Tubulin-Different-Phenotype (%) [9]: 9% | Total Cell Count [9]: 127 | Population Apoptotic (%) [10]: 60% | Population Fragmented Nuclei (%) [10]: 8% | Population Healthy Nuclei (%) [10]: 84% | Population Hoechst High Intensity Objects (%) [10]: 4% | Population Membrane Permeable-Phenotype (%) [10]: 6% | Population Mitochondria Different-Phenotype (%) [10]: 13% | Population Mitotic Cells (%) [10]: 40% | Population Normal (%) [10]: 96% | Population Pyknosed Nuclei (%) [10]: 6% | Population Tubulin-Different-Phenotype (%) [10]: 16% | Total Cell Count [10]: 78 | Population Apoptotic (%) [11]: 57% | Population Fragmented Nuclei (%) [11]: 20% | Population Healthy Nuclei (%) [11]: 44% | Population Hoechst High Intensity Objects (%) [11]: 14% | Population Membrane Permeable-Phenotype (%) [11]: 65% | Population Mitochondria Different-Phenotype (%) [11]: 93% | Population Mitotic Cells (%) [11]: 42% | Population Normal (%) [11]: 85% | Population Pyknosed Nuclei (%) [11]: 34% | Population Tubulin-Different-Phenotype (%) [11]: 100% | Total Cell Count [11]: 179 | Population Apoptotic (%) [12]: 71% | Population Fragmented Nuclei (%) [12]: 17% | Population Healthy Nuclei (%) [12]: 50% | Population Hoechst High Intensity Objects (%) [12]: 8% | Population Membrane Permeable-Phenotype (%) [12]: 76% | Population Mitochondria Different-Phenotype (%) [12]: 100% | Population Mitotic Cells (%) [12]: 28% | Population Normal (%) [12]: 91% | Population Pyknosed Nuclei (%) [12]: 31% | Total Cell Count [12]: 75
